Compound activity (PubChem)
Shown are actives, neighbours in structure and some others; about 1.7% of the full set was active somewhere.
EBNA-1 inhibitor: EBNA-1 DNA-binding inhibitors, primary screen, biochemical, fluorescence polarization; inhibition, % at 14.8 µM; actives 0.34% (n = 300,000); AID 1950, 2009; in the data active = inhibition above about 28%
Apaf-1 inh: inhibitors of human Apaf-1 apoptosome, primary screen, biochemical, DEVD-Rh110 fluorescence, uHTS | Apoptotic protease-activating factor 1 (Homo sapiens), O14727 | reconstituted apoptosome caspase-3 activity | inhibition, % at 20 µM | actives 0.71% (n = 330,000) | AID 489030, 2010; active = inhibition of at least 40% at 20 µM
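detection = Rh110 fluorescence intensity | test system = biochemical Apaf-1 apoptosome reconstitution | also added = cytochrome c and DEVD-Rh110 substrate | schedule = 30 min plus 50 min, RT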
UBC13 inh: UBC13 polyubiquitin chain formation inhibitors, primary screen, biochemical, TR-FRET, uHTS. Ubiquitin-conjugating enzyme E2 N (Homo sapiens), P61088. inhibition, % at 20 µM. actives 0.47% (n = 330,000). AID 485273, 2010; in the data active = inhibition above about 45%, passing the limit was not always enough
Target sequence (P61088 whole entry, looked up): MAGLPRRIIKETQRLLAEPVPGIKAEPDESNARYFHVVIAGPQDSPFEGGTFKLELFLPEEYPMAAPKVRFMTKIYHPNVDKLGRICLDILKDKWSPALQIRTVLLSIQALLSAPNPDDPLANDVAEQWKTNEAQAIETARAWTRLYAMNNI
ZTA DNA inh: ZTA (EBV) inhibition in EBNA-1 counter-screen; actives 0.15% (n = 320,000); P03206; ZTA-DNA binding, fluorescence polarization; inhibition, % at 11 µM; in the data active = inhibition above about 33%
Target sequence (P03206 whole entry, looked up): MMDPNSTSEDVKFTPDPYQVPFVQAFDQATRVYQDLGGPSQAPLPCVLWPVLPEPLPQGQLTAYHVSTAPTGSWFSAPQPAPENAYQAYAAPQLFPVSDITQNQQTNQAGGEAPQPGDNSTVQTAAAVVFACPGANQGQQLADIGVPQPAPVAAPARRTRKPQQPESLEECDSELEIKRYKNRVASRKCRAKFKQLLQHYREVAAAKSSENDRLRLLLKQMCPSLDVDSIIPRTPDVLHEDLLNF
PREPL inh: PREPL enzyme inhibitors, primary screen, biochemical, fluorescence polarization | Prolyl endopeptidase-like (Homo sapiens), Q4J6C6 | AID 2751, 2010 | recombinant PREPL, fluorescence polarization activity-based probe | actives 0.68% (n = 320,000) | inhibition, % at 5.96 µM; in the data active = inhibition above about 43%
Apaf-1 inh conf: Apaf-1 inhibitors, single-dose retest, confirmation, biochemical, fluorescence, DEVD-Rh110, 20 µM | reconstituted apoptosome, caspase-3 DEVD-Rh110 fluorescence | shares compounds with Apaf-1 inh | AID 504614, 2011 | inhibition, % at 20 µM | actives 25% (n = 1,800);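 active = mean inhibition of at least 40% at 20 µM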
Rh110 interf inh: Rh110 fluorescence interference by putative Apaf-1 inhibitors, confirmation, artefact control for Apaf-1 inhibitor project, biochemical, 20 µM; quenched caspase reaction; 1,800 tested, under 10 active; activation (fluorescence interference), % at 20 µM; shares compounds with Apaf-1 inh; AID 504615, 2011;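 active = signal rise of 40% or more at 20 µM, treated as a fluorescence artifact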
Fluor interf inh: fluorescence interference of Apaf-1 inhibitor hits, dose response, artefact control for Apaf-1 inhibitor project. 460 tested, under 10 active. AID 588538, 2011. shares compounds with Apaf-1 inh. IC50, µM. fluorescence interference counterscreen, Apaf-1 assay format; call rule not given here
A number is an active result.

Screening CCOc1ccc(CN2CCN(Cc3nc(C(C)C)cs3)CC2CCO)cc1 (stereo not given) returned EBNA-1 inhibitor inactive, Apaf-1 inh inactive, UBC13 inh inactive, ZTA DNA inh inactive and PREPL inh inactive.
For CCOc1cccc(CNc2ccc(O)cc2)c1OCc1ccccc1Cl the results were EBNA-1 inhibitor inactive, Apaf-1 inh 97, UBC13 inh inactive, ZTA DNA inh inactive, PREPL inh inactive, Apaf-1 inh conf inactive and Rh110 interf inh inactive.
Screening CCCN(CC(=O)Nc1ccccc1C)C(=O)c1sc2ccccc2c1Cl returned Apaf-1 inh 61, UBC13 inh inactive, ZTA DNA inh inactive, PREPL inh inactive, Apaf-1 inh conf 44, Rh110 interf inh inactive and Fluor interf inh inactive.
Screening Cc1sc2ncnc(N3CCC(C(=O)N(C)CC(=O)Nc4ccccc4Cl)CC3)c2c1C returned EBNA-1 inhibitor inactive, Apaf-1 inh 60, UBC13 inh inactive, ZTA DNA inh inactive, PREPL inh inactive, Apaf-1 inh conf inactive and Rh110 interf inh inactive.
`Cc1ccc(OCC(=O)N(Cc2nnc(-c3ccccc3Cl)o2)C2CC2)cc1C` gave Apaf-1 inh 56, UBC13 inh inactive, ZTA DNA inh inactive, PREPL inh inactive, Apaf-1 inh conf 49, Rh110 interf inh inactive and Fluor interf inh inactive.
For Nc1ccc2ncccc2c1 the results were EBNA-1 inhibitor inactive, Apaf-1 inh 85.5, UBC13 inh inactive, ZTA DNA inh inactive, PREPL inh inactive, Apaf-1 inh conf inactive and Rh110 interf inh inactive.
`COc1cccc(CN(C)C(=O)c2ccc(C)c(S(=O)(=O)N3CCCCC3)c2)c1` gave Apaf-1 inh 40.1, UBC13 inh inactive, ZTA DNA inh inactive, PREPL inh inactive, Apaf-1 inh conf inactive and Rh110 interf inh inactive.
`Nc1nc2n(n1)C(c1ccccc1)CC(c1ccc(F)cc1)N2` (stereo not given) gave EBNA-1 inhibitor inactive, Apaf-1 inh inactive, UBC13 inh inactive, ZTA DNA inh inactive and PREPL inh inactive.
Screening c1ccc(-n2nnnc2-n2ccnc2)cc1 returned EBNA-1 inhibitor inactive, Apaf-1 inh inactive, UBC13 inh inactive, ZTA DNA inh inactive and PREPL inh inactive.
`COc1ccc(-n2nnnc2SCc2nc3ccccc3s2)cc1` gave EBNA-1 inhibitor inactive, Apaf-1 inh inactive, UBC13 inh inactive, ZTA DNA inh inactive and PREPL inh inactive.
`CC(=O)Nc1cccc(C(=O)NC(C)c2ccc(-n3ccnc3)cc2)c1` (stereo not given) gave EBNA-1 inhibitor inactive, Apaf-1 inh 41, UBC13 inh inactive, ZTA DNA inh inactive, PREPL inh inactive, Apaf-1 inh conf inactive and Rh110 interf inh inactive.
`Cc1occc1C(=O)N1CCN(C(c2ccccc2)c2ccccc2)CC1` gave EBNA-1 inhibitor inactive, Apaf-1 inh inactive, UBC13 inh inactive, ZTA DNA inh inactive and PREPL inh inactive.
C=CCN1C=C2C(=O)C(C)(OC(=O)CCC(=O)OC)C(=O)C=C2C=C1C1CC1 (stereo not given) was read as EBNA-1 inhibitor inactive, Apaf-1 inh 43, UBC13 inh inactive, ZTA DNA inh inactive, PREPL inh inactive, Apaf-1 inh conf 53, Rh110 interf inh inactive and Fluor interf inh inactive.
Screening COc1ccc(N(C(=O)c2ccncc2)S(=O)(=O)c2cccs2)cc1 returned EBNA-1 inhibitor inactive, Apaf-1 inh inactive, UBC13 inh inactive, ZTA DNA inh inactive and PREPL inh inactive.
CN1CCN(c2nc(-c3ccc(C(C)(C)C)cc3)nc3ccccc23)CC1 was read as EBNA-1 inhibitor inactive, Apaf-1 inh 43, UBC13 inh inactive, ZTA DNA inh inactive, PREPL inh inactive, Apaf-1 inh conf inactive and Rh110 interf inh inactive.
Screening COc1ccc(CCNC(=O)CSc2ncc(C(=O)Nc3ccccc3)c(=O)n2C)cc1 returned EBNA-1 inhibitor inactive, Apaf-1 inh inactive, UBC13 inh inactive, ZTA DNA inh inactive and PREPL inh inactive.
CCCCCCCCCn1c2c(c(=N)c3c1CCC3)CCC2 was read as EBNA-1 inhibitor inactive, Apaf-1 inh 49.7, UBC13 inh inactive, ZTA DNA inh inactive, PREPL inh inactive, Apaf-1 inh conf inactive and Rh110 interf inh inactive.
CCCCCOC(=O)c1c(N)n(CCOC)c2nc3ccccc3nc12 was read as EBNA-1 inhibitor inactive, Apaf-1 inh 94, UBC13 inh inactive, ZTA DNA inh inactive, PREPL inh inactive, Apaf-1 inh conf inactive and Rh110 interf inh inactive.
Cc1cc(O)c(NC(=O)c2cccc([N+](=O)[O-])c2)cc1C was read as EBNA-1 inhibitor inactive, Apaf-1 inh inactive, UBC13 inh inactive, ZTA DNA inh inactive and PREPL inh inactive.
CN1/C(=C\C(=O)COC(=O)c2ccc([N+](=O)[O-])o2)C(C)(C)c2ccccc21 was read as EBNA-1 inhibitor inactive, Apaf-1 inh 56, UBC13 inh inactive, ZTA DNA inh inactive, PREPL inh inactive, Apaf-1 inh conf inactive and Rh110 interf inh inactive.
Screening O=C1OC(Nc2ccc(F)cc2F)c2ccccc21 (stereo not given) returned EBNA-1 inhibitor inactive, Apaf-1 inh inactive, UBC13 inh inactive, ZTA DNA inh inactive and PREPL inh inactive.
For Cc1ccc2c(c1)c1c(n2CC(O)Cn2c(C)nc3ccccc32)CCCC1 (stereo not given) the results were EBNA-1 inhibitor inactive, Apaf-1 inh inactive, UBC13 inh inactive, ZTA DNA inh inactive and PREPL inh inactive.
CCOc1ccc(S(=O)(=O)N2CCOCC2)cc1NC(=O)C1CSC2(C)CCC(=O)N12 (stereo not given) was read as EBNA-1 inhibitor inactive, Apaf-1 inh inactive, UBC13 inh inactive, ZTA DNA inh inactive and PREPL inh inactive.
For Clc1nssc1=Nc1nncs1 the results were Apaf-1 inh inactive, UBC13 inh inactive, ZTA DNA inh inactive and PREPL inh inactive.
Screening O=C1Cc2ccccc2C(=O)N1Cc1ccccc1 returned EBNA-1 inhibitor inactive, Apaf-1 inh 52, UBC13 inh inactive, ZTA DNA inh inactive, PREPL inh inactive, Apaf-1 inh conf 76, Rh110 interf inh inactive and Fluor interf inh inactive.
COC(=O)CCCC1=CC2=CC(=O)C(C)(OC(=O)c3cccs3)C(=O)C2=CN1CCCCO (stereo not given) was read as EBNA-1 inhibitor inactive, Apaf-1 inh inactive, UBC13 inh inactive, ZTA DNA inh inactive and PREPL inh inactive.
`Cc1ccc(N=Nc2c(N)[nH]n3c(=O)cc(-c4ccccc4)nc23)cc1` gave EBNA-1 inhibitor inactive, Apaf-1 inh 54.9, UBC13 inh inactive, ZTA DNA inh inactive, PREPL inh inactive, Apaf-1 inh conf 63.8, Rh110 interf inh inactive and Fluor interf inh inactive.
